Test results reported in BindingDB's records for doi:10.1016/j.ejmech.2021.113996 (The University of Michigan Medical School, 2022).

Experiments:
[1] = molecular target: Phosphatidylinositol 4,5-bisphosphate 3-kinase catalytic subunit alpha isoform (Homo sapiens, UniProt P42336); assay: Inhibition of human PI3Kalpha by TR-FRET based Adapta assay
[2] = molecular target: T1, Phosphatidylinositol 4,5-bisphosphate 3-kinase catalytic subunit delta isoform (Homo sapiens, UniProt O00329); assay: Inhibition of human PI3Kdelta by TR-FRET based Adapta assay
T1 sequence (O00329 whole entry): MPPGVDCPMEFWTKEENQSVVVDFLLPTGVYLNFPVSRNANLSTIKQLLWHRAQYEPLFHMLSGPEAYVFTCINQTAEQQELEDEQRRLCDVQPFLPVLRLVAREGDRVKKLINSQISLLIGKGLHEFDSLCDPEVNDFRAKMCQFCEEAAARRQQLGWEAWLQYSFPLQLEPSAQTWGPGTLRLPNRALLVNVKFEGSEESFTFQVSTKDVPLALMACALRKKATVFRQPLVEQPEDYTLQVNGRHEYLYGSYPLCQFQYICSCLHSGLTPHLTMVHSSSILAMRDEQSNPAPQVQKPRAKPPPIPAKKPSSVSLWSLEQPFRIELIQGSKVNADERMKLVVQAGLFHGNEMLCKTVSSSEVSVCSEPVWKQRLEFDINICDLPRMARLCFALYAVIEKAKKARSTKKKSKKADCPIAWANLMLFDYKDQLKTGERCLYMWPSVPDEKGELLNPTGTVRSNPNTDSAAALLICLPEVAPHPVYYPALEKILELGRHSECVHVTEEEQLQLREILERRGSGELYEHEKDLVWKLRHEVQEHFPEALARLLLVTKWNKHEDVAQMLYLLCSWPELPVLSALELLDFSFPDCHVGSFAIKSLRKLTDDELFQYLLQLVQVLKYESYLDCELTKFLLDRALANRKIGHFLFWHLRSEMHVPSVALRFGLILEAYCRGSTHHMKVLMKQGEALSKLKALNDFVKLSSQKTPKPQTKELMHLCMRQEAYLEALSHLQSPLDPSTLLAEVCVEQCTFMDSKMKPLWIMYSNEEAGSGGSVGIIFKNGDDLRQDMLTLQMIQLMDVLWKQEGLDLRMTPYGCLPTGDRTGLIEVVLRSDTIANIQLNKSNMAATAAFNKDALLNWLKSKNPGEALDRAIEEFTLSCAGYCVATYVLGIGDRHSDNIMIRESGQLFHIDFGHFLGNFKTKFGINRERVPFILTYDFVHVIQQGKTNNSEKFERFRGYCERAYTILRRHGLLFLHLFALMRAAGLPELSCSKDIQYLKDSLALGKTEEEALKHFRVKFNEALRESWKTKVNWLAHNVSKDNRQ

[3] = molecular target: Phosphatidylinositol 4,5-bisphosphate 3-kinase catalytic subunit beta isoform (Homo sapiens, UniProt P42338); assay: Inhibition of human PI3Kbeta by TR-FRET based Adapta assay
Procedure, shortened: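 Purified human PI3K isoforms α, β, γ and δ assayed by fluorescence-based Adapta TR-FRET lipid kinase assay (outsourced). Inhibitor range 0.1 nM–10 μM. IC₅₀ is the mean ± SEM of three experiments, each run in duplicate.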

[4] = molecular target: Phosphatidylinositol 4,5-bisphosphate 3-kinase catalytic subunit gamma isoform (Homo sapiens, UniProt P48736); assay: Inhibition of human PI3Kgamma by TR-FRET based Adapta assay
Sequence of Phosphatidylinositol 4,5-bisphosphate 3-kinase catalytic subunit gamma isoform (P48736 whole entry, canonical isoform): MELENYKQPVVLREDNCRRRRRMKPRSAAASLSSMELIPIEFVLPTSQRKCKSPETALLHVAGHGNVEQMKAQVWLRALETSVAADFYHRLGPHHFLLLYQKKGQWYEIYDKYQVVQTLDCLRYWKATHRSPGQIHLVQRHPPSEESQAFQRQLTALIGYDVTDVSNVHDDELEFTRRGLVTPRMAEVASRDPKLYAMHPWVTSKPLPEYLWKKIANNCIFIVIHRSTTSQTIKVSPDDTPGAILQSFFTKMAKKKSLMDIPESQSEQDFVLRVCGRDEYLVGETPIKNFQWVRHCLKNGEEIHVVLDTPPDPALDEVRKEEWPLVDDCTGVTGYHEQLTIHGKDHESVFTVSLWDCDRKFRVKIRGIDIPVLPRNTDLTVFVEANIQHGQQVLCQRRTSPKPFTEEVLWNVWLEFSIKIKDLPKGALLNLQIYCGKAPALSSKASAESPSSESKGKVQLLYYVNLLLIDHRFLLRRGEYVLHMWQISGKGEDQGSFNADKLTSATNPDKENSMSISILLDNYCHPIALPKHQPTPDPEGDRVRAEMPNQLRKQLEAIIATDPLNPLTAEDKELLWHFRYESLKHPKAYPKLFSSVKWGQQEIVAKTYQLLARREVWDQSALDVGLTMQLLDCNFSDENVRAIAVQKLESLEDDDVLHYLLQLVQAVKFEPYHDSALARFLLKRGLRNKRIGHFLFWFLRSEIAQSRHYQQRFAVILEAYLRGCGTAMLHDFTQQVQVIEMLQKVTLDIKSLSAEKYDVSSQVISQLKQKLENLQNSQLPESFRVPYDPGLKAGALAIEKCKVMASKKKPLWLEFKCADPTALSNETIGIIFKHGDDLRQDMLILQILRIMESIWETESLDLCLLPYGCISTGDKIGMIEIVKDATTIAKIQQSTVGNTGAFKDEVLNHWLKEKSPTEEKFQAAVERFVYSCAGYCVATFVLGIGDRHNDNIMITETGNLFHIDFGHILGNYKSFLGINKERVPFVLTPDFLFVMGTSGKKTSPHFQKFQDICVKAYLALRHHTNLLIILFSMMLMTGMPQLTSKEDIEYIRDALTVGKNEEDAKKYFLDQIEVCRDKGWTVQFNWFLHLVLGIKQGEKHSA

Sequence of Phosphatidylinositol 4,5-bisphosphate 3-kinase catalytic subunit alpha isoform (P42336 whole entry, canonical isoform): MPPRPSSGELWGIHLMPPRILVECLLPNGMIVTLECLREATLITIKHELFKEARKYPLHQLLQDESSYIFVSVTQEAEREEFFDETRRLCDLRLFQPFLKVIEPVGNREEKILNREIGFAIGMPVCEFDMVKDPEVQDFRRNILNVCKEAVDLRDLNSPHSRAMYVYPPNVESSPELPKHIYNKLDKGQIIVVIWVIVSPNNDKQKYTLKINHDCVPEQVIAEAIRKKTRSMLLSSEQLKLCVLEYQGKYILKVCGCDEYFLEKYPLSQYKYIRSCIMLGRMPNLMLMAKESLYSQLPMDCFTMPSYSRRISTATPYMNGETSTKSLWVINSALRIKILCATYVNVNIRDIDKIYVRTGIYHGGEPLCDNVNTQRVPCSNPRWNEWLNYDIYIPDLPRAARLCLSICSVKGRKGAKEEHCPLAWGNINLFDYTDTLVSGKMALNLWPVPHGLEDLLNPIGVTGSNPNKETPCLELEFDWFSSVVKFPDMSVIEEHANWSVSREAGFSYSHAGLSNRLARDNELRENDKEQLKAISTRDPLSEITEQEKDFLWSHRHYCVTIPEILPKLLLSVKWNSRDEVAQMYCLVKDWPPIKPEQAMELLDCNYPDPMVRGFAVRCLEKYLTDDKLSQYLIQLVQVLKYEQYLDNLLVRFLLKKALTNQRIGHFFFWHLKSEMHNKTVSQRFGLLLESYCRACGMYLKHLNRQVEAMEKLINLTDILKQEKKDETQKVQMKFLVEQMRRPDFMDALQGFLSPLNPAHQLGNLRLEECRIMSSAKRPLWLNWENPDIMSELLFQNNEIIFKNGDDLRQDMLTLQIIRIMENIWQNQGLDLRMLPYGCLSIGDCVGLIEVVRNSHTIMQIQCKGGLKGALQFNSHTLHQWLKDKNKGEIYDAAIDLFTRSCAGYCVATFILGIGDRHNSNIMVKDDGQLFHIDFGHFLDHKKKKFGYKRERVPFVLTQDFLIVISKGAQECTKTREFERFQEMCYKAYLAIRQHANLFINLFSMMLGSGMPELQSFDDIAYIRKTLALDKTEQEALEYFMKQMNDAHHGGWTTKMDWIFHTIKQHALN
Sequence of Phosphatidylinositol 4,5-bisphosphate 3-kinase catalytic subunit beta isoform (P42338 whole entry, canonical isoform): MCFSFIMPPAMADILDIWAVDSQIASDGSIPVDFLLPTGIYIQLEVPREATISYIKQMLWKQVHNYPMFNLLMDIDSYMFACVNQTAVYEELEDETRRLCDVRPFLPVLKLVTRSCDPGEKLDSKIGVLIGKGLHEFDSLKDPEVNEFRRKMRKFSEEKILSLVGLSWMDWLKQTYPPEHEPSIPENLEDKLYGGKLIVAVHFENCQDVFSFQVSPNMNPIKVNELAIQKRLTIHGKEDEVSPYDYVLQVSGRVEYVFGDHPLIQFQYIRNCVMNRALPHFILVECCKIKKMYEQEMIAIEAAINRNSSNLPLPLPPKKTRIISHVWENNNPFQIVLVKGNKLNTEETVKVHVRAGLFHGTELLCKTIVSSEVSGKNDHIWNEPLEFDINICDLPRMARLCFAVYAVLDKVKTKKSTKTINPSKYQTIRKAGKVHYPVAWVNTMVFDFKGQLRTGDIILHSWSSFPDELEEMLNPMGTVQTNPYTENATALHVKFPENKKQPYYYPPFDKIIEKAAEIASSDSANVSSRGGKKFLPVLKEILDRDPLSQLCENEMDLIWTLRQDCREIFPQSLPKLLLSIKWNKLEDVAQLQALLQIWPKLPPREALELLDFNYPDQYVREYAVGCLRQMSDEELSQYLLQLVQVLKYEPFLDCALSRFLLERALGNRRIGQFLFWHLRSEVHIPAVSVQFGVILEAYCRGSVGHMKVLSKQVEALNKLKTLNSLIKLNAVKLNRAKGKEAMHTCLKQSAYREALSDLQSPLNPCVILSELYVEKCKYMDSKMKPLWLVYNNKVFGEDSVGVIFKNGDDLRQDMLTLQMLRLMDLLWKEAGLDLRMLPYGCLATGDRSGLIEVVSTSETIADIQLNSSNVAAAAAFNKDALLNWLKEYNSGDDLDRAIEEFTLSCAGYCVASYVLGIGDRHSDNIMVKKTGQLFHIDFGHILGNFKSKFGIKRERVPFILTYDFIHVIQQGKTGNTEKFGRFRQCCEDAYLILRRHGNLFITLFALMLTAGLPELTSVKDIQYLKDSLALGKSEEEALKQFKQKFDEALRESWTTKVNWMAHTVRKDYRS

Row | IC50 [1] | IC50 [2] | IC50 [3] | IC50 [4] | SMILES
1 | 8.2 nM | 2.9 nM |  |  | CC(=O)N1CCN(c2nc(N3CCOCC3)nc(-n3c(C(F)F)nc4ccccc43)n2)CC1
2 | 180 nM | 142 nM |  |  | FC(F)c1nc2ccccc2n1-c1nc(N2CCNCC2)nc(N2CCOCC2)n1
3 | 148 nM | 47 nM | 627 nM | 869 nM | CNCCN(CCO)c1nc(N2CCOCC2)nc(-n2c(C(F)F)nc3ccccc32)n1
